Format in all cases: cell-based
Assay [1] is filed under the species Rattus norvegicus. Description: Inhibition of HSP90 in rat 50B11 cells transfected with human HSPA1A promoter assessed as induction of human Hsp70 expression at 10 to 1000 nM incubated for 16 hrs by luciferase reporter gene assay.
Assay [2] is filed under the species Rattus norvegicus. Description: Inhibition of HSP90 in rat 50B11 cells assessed as decrease in c-jun protein expression at 1 uM incubated for 24 hrs followed by 10% FBS exposure for 2 hrs by Western blot analysis. The procedure, abridged: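 50B11 cells held in serum-free medium 24 h to arrest cycle and lower c-Jun, then given vehicle or 1.0 μM compound for 24 h; c-Jun induced by 10% FBS medium for 2 h. Lysates immunoblotted for c-Jun with actin control; densitometry gives fold change normalized to serum-free-then-serum control. Mean ±SEM, n >2.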
(In general: Immunoblotting shows a protein as a band on a membrane.)

Assay [3] is filed under the species Rattus norvegicus. Nature of the assay: Inhibition of HSP90 in rat 50B11 cells assessed as improvement in mitochondrial bioenergetics by measuring suppression of H2O2-induced reduction in oxygen consumption rate at 1 uM after 24 hrs by XF96 extracellular flux analyzer based method. The procedure, abridged: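 50B11 cells seeded in high-glucose DMEM with 10% FBS; after 12 h switched to high-glucose DMEM with 1% FBS plus 1.0 μM compound or DMSO for 24 h, then stressed with 0.5 mM H2O2 for 2 h. Intact-cell OCR and ECAR read on XF96 extracellular flux analyzer; maximal respiratory capacity from FCCP response; significance versus H2O2 alone, p<0.05.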

Assay [4] is filed under the species Rattus norvegicus. Description: Inhibition of HSP90 in rat 50B11 cells assessed as increase in Hsp70 protein expression at 0.03 to 3 uM after 24 hrs by immunoblot assay. The procedure, abridged: (§1)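 Nontransfected 50B11 cells exposed 24 h to compound, with DMSO as negative control. Hsp70 detected by immunoblot; densitometry reports fold induction over DMSO. Mean ±SEM, n >2.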

For assay [5], the species on record is Rattus norvegicus. Description: Inhibition of HSP90 in rat 50B11 cells assessed as increase in Hsp70 protein expression at 1 uM after 24 hrs by immunoblot assay. Put shortly:
as §1

The structures appear in SMILES notation. Active and inactive are the calls of the source. The calls are words filed in the database; no cut-off is given here.

With `CC(=O)Nc1cc2ccc(OCc3ccc(Cl)cc3)c(C)c2oc1=O`, in assay [1], the inhibition entry was “inactive”.

Take `COc1cc(OC2CCC(OCc3ccc(Cl)cc3)CC2)cc(-c2cccc(F)c2)c1CCNC(C)=O` (configuration not stated): the inhibition result in assay [2], in assay [3] and in assay [4] was “Active” in each case.

With `CC(=O)NCCc1ccc(OC2CCC(OCc3ccccc3C)CC2)cc1-c1cccc(F)c1` (configuration not stated), in assay [1], the inhibition entry was “Active”.

Turning to `CC(=O)Nc1cc2ccc(O)c(C)c2oc1=O`, in assay [1], the inhibition entry was “inactive”.

With `CC(=O)NCCc1ccc(OC2CCC(OCc3ccc(C(F)(F)F)cc3)CC2)cc1-c1cccc(F)c1` (configuration not stated), the inhibition result in assay [5] is “inactive”. In addition, the inhibition entry in assay [1] was “Active”.

With `COc1cc(Cl)ccc1COC1CCC(Oc2ccc(CCNC(C)=O)c(-c3cccc(F)c3)c2)CC1` (configuration not stated), the inhibition result in assay [5] was “inactive”. The inhibition result in assay [1] was “Active”.

For `COc1ccccc1COC1CCC(Oc2ccc(CCNC(C)=O)c(-c3cccc(F)c3)c2O)CC1` (configuration not stated), the inhibition result in assay [4] is “Active”.

In the case of `CC(=O)NCCc1ccc(OC2CCC(OCc3c(Cl)cccc3Cl)CC2)cc1-c1cccc(F)c1` (configuration not stated), in assay [5], the inhibition result was “inactive”. For the same compound, the inhibition entry in assay [1] was “Active”.

`CC(=O)NCCc1ccc(OC2CCC(OCc3ccc(C)cc3)CC2)cc1-c1cccc(F)c1` (configuration not stated): in assay [1], the inhibition entry is “Active”.

With `COc1cc(C)ccc1COC1CCC(Oc2ccc(CCNC(C)=O)c(-c3cccc(F)c3)c2)CC1` (configuration not stated), the inhibition entry in assay [1] is “Active”.

With `CC(=O)NCCc1ccc(OC2CCC(OCc3ccccc3C)CC2)c(O)c1-c1cccc(F)c1` (configuration not stated), the inhibition result in assay [4] is “Active”.

`CC(=O)NCCc1c(O)cc(OC2CCC(OCc3ccccc3)CC2)cc1-c1cccc(F)c1` (configuration not stated): the inhibition entry in assay [2] and in assay [4] was “Active” throughout.

As for `CC(=O)NCCc1cc(C)c(OC2CCC(OCc3ccccc3C)CC2)cc1-c1cccc(F)c1` (configuration not stated), the inhibition result in assay [4] was “inactive”.

For the compound `COc1ccccc1COC1CCC(Oc2cc(OC)c(CCNC(C)=O)c(-c3cccc(F)c3)c2)CC1` (configuration not stated), in assay [4], the inhibition entry is “Active”.

For the compound `COc1ccc(COC2CCC(Oc3ccc(CCNC(C)=O)c(-c4cccc(F)c4)c3)CC2)cc1` (configuration not stated), the inhibition entry in assay [1] is “Active”.

`CC(=O)Nc1cc2ccc(OCc3ccccc3)c(C)c2oc1=O`: in assay [1], the inhibition entry is “inactive”.

With `CC(=O)Nc1cc2ccc(OCc3ccccc3Br)c(C)c2oc1=O`, the inhibition entry in assay [1] is “inactive”.

Regarding `CC(=O)NCCc1ccc(OC2CCC(OCc3ccc(Cl)cc3)CC2)c(O)c1-c1cccc(F)c1` (configuration not stated), the inhibition entry in assay [4] was “Active”.

In the case of `CC(=O)NCCc1ccc(OC2CCC(OCc3ccccc3F)CC2)cc1-c1cccc(F)c1` (configuration not stated), in assay [1], the inhibition entry is “Active”.

For the compound `CC(=O)NCCc1ccc(OC2CCC(OCc3ccc(Cl)cc3Br)CC2)cc1-c1cccc(F)c1` (configuration not stated), the inhibition entry in assay [1] was “Active”.

Turning to `COc1ccccc1COc1ccc2cc(NC(C)=O)c(=O)oc2c1C`, the inhibition result in assay [1] was “inactive”.

With `CC(=O)NCCc1ccc(OC2CCC(OCc3ccccc3)CC2)cc1-c1cccc(F)c1` (configuration not stated), the inhibition entry in assay [3] and in assay [1] was “Active” in each case.

For the compound `CC(=O)NCCc1c(O)cc(OC2CCC(OCc3ccc(Cl)cc3)CC2)cc1-c1cccc(F)c1` (configuration not stated), the inhibition entry in assay [4] was “Active”.

Take `CC(=O)NCCc1ccc(OC2CCC(OCc3ccccc3)CC2)c(O)c1-c1cccc(F)c1` (configuration not stated): the inhibition entry in assay [4] is “Active”.

Turning to `CC(=O)NCCc1c(O)cc(OC2CCC(OCc3ccccc3C)CC2)cc1-c1cccc(F)c1` (configuration not stated), the inhibition entry in assay [4] is “Active”.

Consider `CC(=O)NCCc1ccc(OC2CCC(OCc3ccc(Cl)cc3)[C@@H](O)[C@H]2O)cc1-c1cccc(F)c1` (some centres not stated), for which the inhibition entry in assay [5] and in assay [1] was “Active” throughout.

Consider `CC(=O)NCCc1cc(C)c(OC2CCC(OCc3ccc(Br)cc3)CC2)cc1-c1cccc(F)c1` (configuration not stated), for which, in assay [4], the inhibition entry is “inactive”.

For `COc1cc(OC2CCC(OCc3ccccc3C)CC2)cc(-c2cccc(F)c2)c1CCNC(C)=O` (configuration not stated), the inhibition entry in assay [4] is “Active”.

As for `CO[C@@H]1[C@@H](O)[C@@H](O)[C@H](Oc2ccc(CCNC(C)=O)c(-c3cccc(F)c3)c2)OC1(C)C`, the inhibition entry in assay [3] and in assay [4] was “Active” in each case.

Regarding `CC(=O)NCCc1ccc(O)cc1-c1cccc(F)c1`, the inhibition result in assay [1] was “inactive”.

On to `CO[C@@H]1[C@@H](O)[C@@H](O)[C@H](Oc2cc(-c3cccc(F)c3)c(CCNC(C)=O)cc2C)OC1(C)C`, for which the inhibition result in assay [4] was “Active”.

For `CC(=O)NCCc1cc(C)c(OC2CCC(OCc3ccccc3)CC2)cc1-c1cccc(F)c1` (configuration not stated), in assay [4], the inhibition result is “inactive”.

Regarding `CC(=O)NCCc1ccc(OC2CCC(OCc3ccccc3Br)CC2)cc1-c1cccc(F)c1` (configuration not stated), the inhibition result in assay [5] and in assay [1] was “Active” throughout.

As for `CC(=O)NCCc1ccc(OC2CCC(OCc3ccc4ccccc4c3)CC2)cc1-c1cccc(F)c1` (configuration not stated), the inhibition result in assay [1] is “Active”.

For the compound `COc1ccccc1COC1CCC(Oc2cc(O)c(CCNC(C)=O)c(-c3cccc(F)c3)c2)CC1` (configuration not stated), the inhibition result in assay [2] and in assay [4] was “Active” each time.

As for `CC(=O)NCCc1ccc(OC2CCC(OCc3ccc(Br)cc3)CC2)cc1-c1cccc(F)c1` (configuration not stated), the inhibition result in assay [1] was “Active”.

In the case of `CC(=O)NCCc1ccc(OC2CCC(OCc3cccc(Cl)c3)CC2)cc1-c1cccc(F)c1` (configuration not stated), in assay [1], the inhibition entry is “Active”.

With `CC(=O)NCCc1ccc(OC2CCC(OCc3ccc(Br)cc3)CC2)c(O)c1-c1cccc(F)c1` (configuration not stated), the inhibition result in assay [2] and in assay [4] was “Active” in each case.

In the case of `COc1ccccc1COC1CCC(Oc2ccc(CCNC(C)=O)c(-c3cccc(F)c3)c2)CC1` (configuration not stated), the inhibition entry in assay [5] is “Active”.

`COc1cc(OC2CCC(OCc3ccc(Br)cc3)CC2)cc(-c2cccc(F)c2)c1CCNC(C)=O` (configuration not stated): the inhibition entry in assay [2] and in assay [4] was “Active” in each case.

For `CC(=O)NCCc1ccc(OC2CCC(OCc3ccccc3Cl)CC2)cc1-c1cccc(F)c1` (configuration not stated), the inhibition result in assay [5] and in assay [1] was “Active” each time.

As for `CC(=O)NCCc1ccc(OC2C=CC(OCc3ccc(Cl)cc3)CC2)cc1-c1cccc(F)c1` (configuration not stated), the inhibition entry in assay [5] and in assay [1] was “Active” each time.

Turning to `CC(=O)NCCc1ccc(OC2CCC(OCc3ccc(Cl)cc3)CC2)cc1-c1cccc(F)c1` (configuration not stated), the inhibition result in assay [5] is “inactive”. Besides, the inhibition entry in assay [1] is “Active”.

Turning to `CC(=O)NCCc1ccc(OC2CCC(OCc3ccc(F)cc3)CC2)cc1-c1cccc(F)c1` (configuration not stated), the inhibition entry in assay [1] was “Active”.

`CC(=O)NCCc1c(O)cc(OC2CCC(OCc3ccc(Br)cc3)CC2)cc1-c1cccc(F)c1` (configuration not stated): the inhibition result in assay [4] was “Active”.

As to `COc1cc(O[C@@H]2OC(C)(C)[C@H](OC)[C@@H](O)[C@H]2O)cc(-c2cccc(F)c2)c1CCNC(C)=O`, the inhibition entry in assay [2] was “Active”.

In the case of `COc1ccccc1COC1CCC(Oc2cc(-c3cccc(F)c3)c(CCNC(C)=O)cc2C)CC1` (configuration not stated), the inhibition result in assay [4] is “inactive”.

Turning to `COc1cccc(COC2CCC(Oc3ccc(CCNC(C)=O)c(-c4cccc(F)c4)c3)CC2)c1` (configuration not stated), in assay [1], the inhibition entry is “Active”.

Regarding `CO[C@@H]1[C@@H](O)[C@@H](O)[C@H](Oc2cc(O)c(CCNC(C)=O)c(-c3cccc(F)c3)c2)OC1(C)C`, the inhibition result in assay [2] is “Active”.

As for `CC(=O)NCCc1ccc(OC2CCC(OCc3ccc(C(C)(C)C)cc3)CC2)cc1-c1cccc(F)c1` (configuration not stated), the inhibition entry in assay [1] is “Active”.

With `COc1cc(OC2CCC(OCc3ccccc3)CC2)cc(-c2cccc(F)c2)c1CCNC(C)=O` (configuration not stated), in assay [4], the inhibition result is “Active”.

(Values after ChEMBL document CHEMBL4251564, “Development of noviomimetics that modulate molecular chaperones and manifest neuroprotective effects” (Eur J Med Chem, 2018).)
